Screening data: PubChem, several laboratories
CRFBP-R2 block = antagonists of CRF-BP/CRF-R2 complex, primary screen, cell-based, HEK293, calcium dye fluorescence, uHTS | CRF-induced calcium fluorescence | inhibition, % at 11.8 µM | 350,000 compounds, 0.59% hits | AID 588475, 2011;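 active = inhibition of the ligand-induced calcium signal above about 50% at the single tested concentration, limit read from the data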
ANO1 block = TMEM16A chloride channel inhibitors, primary screen, cell-based, HTS; HEK293 TMEM16A/YFP iodide influx fluorescence, ionomycin; Anoctamin-1 (Mus musculus), Q8BHY3; AID 588511, 2011; 310,000 compounds, 1.2% hits; normalized B-score (activity score, 25-100; higher = stronger inhibition) at 10 µM;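 active = ratio plate-corrected score three or more library SD toward inhibition, starting fluorescence score within five deviations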;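 also: score derived from kinetic fluorescence span divided by baseline fluorescence per well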
Target sequence (Q8BHY3 whole entry, looked up): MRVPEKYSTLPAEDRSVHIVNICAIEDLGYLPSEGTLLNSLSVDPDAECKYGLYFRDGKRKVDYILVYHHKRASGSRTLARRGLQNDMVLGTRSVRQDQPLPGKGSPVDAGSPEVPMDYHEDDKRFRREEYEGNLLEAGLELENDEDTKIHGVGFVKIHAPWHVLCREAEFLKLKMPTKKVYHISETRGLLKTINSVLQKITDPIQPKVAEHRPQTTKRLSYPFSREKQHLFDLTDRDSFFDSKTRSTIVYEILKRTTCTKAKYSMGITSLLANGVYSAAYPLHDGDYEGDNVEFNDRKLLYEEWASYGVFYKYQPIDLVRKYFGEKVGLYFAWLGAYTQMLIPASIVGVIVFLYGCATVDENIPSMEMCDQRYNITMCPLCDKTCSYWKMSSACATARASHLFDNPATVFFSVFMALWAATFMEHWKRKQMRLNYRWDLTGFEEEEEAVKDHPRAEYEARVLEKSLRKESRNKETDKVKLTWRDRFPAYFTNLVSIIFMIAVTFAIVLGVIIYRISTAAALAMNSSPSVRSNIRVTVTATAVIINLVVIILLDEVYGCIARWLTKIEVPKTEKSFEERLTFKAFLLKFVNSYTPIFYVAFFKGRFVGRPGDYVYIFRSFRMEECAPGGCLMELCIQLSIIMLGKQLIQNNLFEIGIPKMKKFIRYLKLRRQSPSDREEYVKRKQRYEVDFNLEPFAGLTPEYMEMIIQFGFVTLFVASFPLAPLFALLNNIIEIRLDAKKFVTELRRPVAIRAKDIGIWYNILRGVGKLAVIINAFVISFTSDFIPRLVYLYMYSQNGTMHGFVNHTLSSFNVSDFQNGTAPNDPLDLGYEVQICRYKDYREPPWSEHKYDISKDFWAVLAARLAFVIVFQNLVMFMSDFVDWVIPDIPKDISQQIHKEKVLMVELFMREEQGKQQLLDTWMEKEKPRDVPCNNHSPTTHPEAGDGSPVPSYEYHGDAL
TAAR1 antag = human TAAR1 antagonists, primary screen, Fluo-8 calcium fluorescence, CHO RD-HGA16 cells | Trace amine-associated receptor 1 (Homo sapiens), Q96RJ0 | antagonist | AID 624466, 2012 | 360,000 compounds, 1.5% hits | inhibition, % at 3 µM;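 active = inhibition above a per-plate cutoff, the mean inhibition of test compounds on that plate plus 3 SD, cut at about 49% in these data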
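Assay system: RD-HGA16 CHO cells with stable hTAAR1 and Gα16 / Reagent: EC80 β-phenethylamine stimulus / Doses: 3 µM, single point / Timing: dye loading 75 min at 37 °C, then 30 min room temperature / Measured by: Fluo-8 intracellular calcium dye fluorescence, real-time kinetic reads / Controls: vehicle wells and EC80 agonist wells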
TMEM16A act = TMEM16A chloride channel activators or potentiators, primary screen, cell-based, HTS. B-score at 10 µM. AID 623877, 2012. Anoctamin-1 (Mus musculus), Q8BHY3. HEK293 TMEM16A/YFP-H148Q/I152L, iodide quench fluorescence; active compounds read low. 340,000 compounds, 0.3% hits;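 active = fluorescence-ratio B-score plate-corrected deviation score at least 3 library SD below zero, with starting fluorescence score within 5 deviations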;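 also: channel opened by trigger with iodide after compound preincubation; score built on the fluorescence ratio of max minus min over baseline; more negative score means more quench and so TMEM16A activation or potentiation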
CRFR2-BP ag = agonists of CRF-BP/CRF-R2 complex, primary screen, cell-based, HEK293, calcium dye fluorescence, uHTS | CRF-binding protein / CRF receptor 2 complex (human) | calcium dye fluorescence (FLIPR); percent of saturating CRF peptide response | activation, % at 13.2 µM | 350,000 compounds, 0.46% hits;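 active = activation of at least 50%, plus an integration ratio under a set limit after plate pattern correction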
TAAR1 ag = human TAAR1 agonists, primary screen, Fluo-8 calcium fluorescence, CHO RD-HGA16 cells | Trace amine-associated receptor 1 (Homo sapiens), Q96RJ0 | vehicle wells 0%, saturating PEA agonist 100% | activation, % at 3 µM | 360,000 compounds, 0.99% hits | AID 624467, 2012;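 active = activation above the mean activation of all test compounds in the run plus 3 SD, cut at about 38% in these data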
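System: CHO-derived RD-HGA16 cells with stable Gα16 and human TAAR1 / Times: 17-24 h plating, Fluo-8 75 min 37 °C, 30 min RT / Technique: calcium-sensitive Fluo-8 signal, excitation 470-495, emission 515-575 nm / Measure: % activation relative to PEA EC100 response / Benchmarks: DMSO and PEA EC100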
TAAR1 ag conf = human TAAR1 agonists, retest of hits, confirmation, Fluo-8 calcium fluorescence, CHO RD-HGA16 cells. 2,400 compounds, 82% hits. scaled: DMSO 0%, maximal phenethylamine 100%. shares compounds with TAAR1 ag. activation, % at 3 µM;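 active = activation above a cutoff set at the run's mean compound activation plus 3 SD, cut at about 39% in these data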
Ga16 nonsel ag = nonselective calcium mobilization agonists, CHO-Ga16 cells, counter-screen for hTAAR1 agonist project, cell-based, fluorescence, CHO-Ga16 parental line. 2,400 compounds, 50% hits. shares compounds with TAAR1 ag. activation, % at 3 µM. AID 651787, 2012. Fluo-8 calcium fluorescence; normalized to maximal ATP response, DMSO zero;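 active = activation above the run cutoff, the mean activation over all tested wells plus 3 SD, cut at about 12% in these data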
TAAR1 desens = TAAR1 desensitization by agonist hits, confirmation, counter-screen for TAAR1 agonist project, cell-based, fluorescence, tachyphylaxis. shares compounds with TAAR1 ag. CHO RD-HGA16 hTAAR1, Fluo-8 calcium, beta-PEA response inhibition. inhibition, % at 3 µM. 2,400 compounds, 46% hits;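 active = inhibition above the run cutoff, the mean inhibition of all test compounds plus 3 SD, cut at about 49% in these data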;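 also: beta-PEA stimulus applied at its EC80; loss of beta-PEA calcium signal after compound pretreatment read as receptor desensitization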
Ga16 nonsel ant = inhibition of ATP-evoked calcium response in CHO-Ga16 cells, counter-screen for TAAR1 agonist project, cell-based, fluorescence. shares compounds with TAAR1 ag. CHO-Ga16 ATP-induced calcium, Fluo-8 fluorescence. inhibition, % at 3 µM. 2,400 compounds, 39% hits. AID 651952, 2012;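 active = inhibition above the plate's mean compound inhibition plus 3 SD, computed per plate, cut at about 22% in these data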
Each line names hits and unclear results; the compound was inactive in the other large screens (follow-up assays come after a bar, where shown). Rows were chosen to be rich in hits. Some 3.9% of all compounds tested hit in one or more screens of this group.

O=C1CSC(=S)N1/N=C/c1c(F)cccc1F	none
O=C(O)C1C2C=CC(C2)C1C(=O)NCCc1ccccc1 (stereo unspecified)	TAAR1 antag 92, TAAR1 ag 84 | TAAR1 ag conf 96 | Ga16 nonsel ag inactive | TAAR1 desens 94 | Ga16 nonsel ant inactive
O=[N+]([O-])c1ccc2nonc2c1Nc1ccccc1	TAAR1 ag 78.2 | TAAR1 ag conf inactive | Ga16 nonsel ag inactive | TAAR1 desens inactive | Ga16 nonsel ant inactive
NC(Cc1ccc(F)cc1)c1csc(NC(=O)NC(c2ccccc2)c2ccccc2)n1 (stereo unspecified)	TAAR1 antag 68, TAAR1 ag 56 (no result: CRFBP-R2 block, ANO1 block, TMEM16A act, CRFR2-BP ag) | TAAR1 ag conf inactive | Ga16 nonsel ag 23 | TAAR1 desens inactive | Ga16 nonsel ant 45
CCOC(=O)c1c(NC(=O)c2cc(CC(C)C)on2)sc(C(C)=O)c1C	none
CC(=O)N(Cc1c(C#N)c2ccccc2n1C)c1ccccc1	none
CC(=O)c1c(C)[nH]c(C(=O)CN2C(=O)NC(C)(c3ccc(C)cc3)C2=O)c1C (stereo unspecified)	CRFR2-BP ag 77.3, TAAR1 ag 85.1 | TAAR1 ag conf 113.2 | Ga16 nonsel ag 55.8 | TAAR1 desens 60.0 | Ga16 nonsel ant 36.2
OCCNCc1cc(Br)ccc1OCc1ccc(Cl)cc1Cl	TAAR1 ag 55.6 (no result: ANO1 block) | TAAR1 ag conf 78.7 | Ga16 nonsel ag 48.7 | TAAR1 desens 50.5 | Ga16 nonsel ant 40.9
CC(Oc1ccc(Br)cc1)C(=O)Nc1ccc(S(=O)(=O)N(C)C2CCN(C)CC2)cc1 (stereo unspecified)	TAAR1 antag 99.0, TMEM16A act -10.2, CRFR2-BP ag 95.8, TAAR1 ag 140.2 | TAAR1 ag conf 140.1 | Ga16 nonsel ag 99.7 | TAAR1 desens 101.8 | Ga16 nonsel ant 82.1
COc1ccc(OC)c(S(=O)(=O)N2CCCC(C(=O)NC3CC3)C2)c1 (stereo unspecified)	none (no result: ANO1 block, TMEM16A act)
COc1ccc(C(=O)NC(=S)NNC(=O)c2cccc(C)c2)cc1	ANO1 block 25, TAAR1 antag 104.0, CRFR2-BP ag 131.3, TAAR1 ag 169.8 | TAAR1 ag conf 148.0 | Ga16 nonsel ag 122.0 | TAAR1 desens 106.4 | Ga16 nonsel ant 74.3
Cc1ccc(Cl)c2sc(NC(=O)C3=COCCO3)nc12	TAAR1 ag 61 | TAAR1 ag conf inactive | Ga16 nonsel ag 20 | TAAR1 desens inactive | Ga16 nonsel ant inactive
Cc1ccc(C)c(Cn2nnc(C(=O)Nc3ccc4c(c3)OCCO4)c2N)c1	TAAR1 antag 66.9, TAAR1 ag 102.0 | TAAR1 ag conf 105.2 | Ga16 nonsel ag 54.5 | TAAR1 desens 63.4 | Ga16 nonsel ant 29.6
CC1=NN(c2ccccc2)C(=O)/C1=C\C=C1/N(C)c2ccccc2C1(C)C	TAAR1 antag 50.5, CRFR2-BP ag 52.1, TAAR1 ag 84.4 | TAAR1 ag conf 66.9 | Ga16 nonsel ag 44.6 | TAAR1 desens 57.3 | Ga16 nonsel ant 49.0
Cc1ccc(CONC(=O)c2cccc([N+](=O)[O-])c2)cc1	none (no result: ANO1 block)
CC1Cn2c(nc(=O)c3c2NCN(CCc2ccccc2)C3)S1 (stereo unspecified)	TAAR1 ag 52.8 | TAAR1 ag conf 45.7 | Ga16 nonsel ag inactive | TAAR1 desens inactive | Ga16 nonsel ant inactive
Cc1cccn2c(CN[C@@H]3CCCC[C@H]3c3ccccc3)c(C(=O)N3CCOCC3)nc12	none
COc1ccc(NC(=O)Nc2nnc(CC(=O)NCc3ccccc3)s2)cc1	TAAR1 ag 44 | TAAR1 ag conf 54 | Ga16 nonsel ag inactive | TAAR1 desens inactive | Ga16 nonsel ant inactive
c1ccc(C2CNCCc3ccccc32)cc1 (stereo unspecified)	TAAR1 antag 74, TAAR1 ag 64 | TAAR1 ag conf 95 | Ga16 nonsel ag inactive | TAAR1 desens 92 | Ga16 nonsel ant inactive
COc1ccc(/C=C/C(=O)NC(=S)NNC(=O)c2cccs2)cc1	TAAR1 antag 72.8, TAAR1 ag 100.4 | TAAR1 ag conf 68.9 | Ga16 nonsel ag 50.8 | TAAR1 desens 49.9 | Ga16 nonsel ant 40.9
O=C(NCCc1cccc(Cl)c1)c1cccc(-n2cnnn2)c1	none (no result: ANO1 block)
COc1ccc(CC(N)c2csc(NC(=O)c3cc(C(C)(C)C)oc3C)n2)cc1 (stereo unspecified)	TAAR1 ag 48 (no result: CRFBP-R2 block, ANO1 block, TMEM16A act, CRFR2-BP ag) | TAAR1 ag conf inactive | Ga16 nonsel ag 30 | TAAR1 desens inactive | Ga16 nonsel ant 51
COc1ccc(CCN=C(N)NS(=O)(=O)c2cc(F)ccc2OC)cc1	none
O=C(O)Cc1ccc(O)c(O)c1	none
Cc1ccnc2nc(C(=O)OCC(=O)N(C)C3CCCCC3)nn12	none (no result: ANO1 block, TMEM16A act)
COc1ccc(CNC(=O)Nc2nc(C(N)Cc3ccc(F)cc3)cs2)cc1 (stereo unspecified)	TAAR1 antag 59, TAAR1 ag 57 (no result: CRFBP-R2 block, ANO1 block, TMEM16A act, CRFR2-BP ag) | TAAR1 ag conf 70 | Ga16 nonsel ag 34 | TAAR1 desens 66 | Ga16 nonsel ant 59
Brc1ccccc1/C=N/Nc1ccc2ccccc2n1	none
CCCCCCCSc1nnc(-c2ccccc2N)c(=O)[nH]1	none
CC(Sc1ccc(Cl)cc1)C(=O)Nc1ccc(S(=O)(=O)N2CCOCC2)cc1 (stereo unspecified)	TAAR1 antag 50.4, TAAR1 ag 91.7 | TAAR1 ag conf 90.5 | Ga16 nonsel ag 47.8 | TAAR1 desens 72.8 | Ga16 nonsel ant 39.4
COc1ccc(C(=O)NNC(=S)NC(=O)c2ccc(OC)cc2)cc1	TAAR1 antag 81.1, CRFR2-BP ag 51.4, TAAR1 ag 110.0 | TAAR1 ag conf 87.5 | Ga16 nonsel ag 88.9 | TAAR1 desens 49.4 | Ga16 nonsel ant 47.3
O=S(=O)(NCc1ccccn1)c1cc(Cl)ccc1Cl	none
CCOC(=O)C(=O)Nc1ncc(Cl)s1	none
O=C(O)c1ccc(-c2noc(-c3ccccc3C(F)(F)F)n2)cc1	TAAR1 ag 82 | TAAR1 ag conf inactive | Ga16 nonsel ag 20 | TAAR1 desens inactive | Ga16 nonsel ant 24
Cc1cc2c(=O)n(C)c(SCC(=O)Nc3ccccc3C)nc2s1	none
COc1ccc(NC(=O)C2(C)CCN2Cc2cccc(OC)c2OC)cc1OC (stereo unspecified)	none (no result: CRFBP-R2 block, ANO1 block, TMEM16A act, CRFR2-BP ag)
